These results are taken from ChEMBL document CHEMBL4190200, “Inhibition Potential of Cycloartane-Type Glycosides from the Roots of Cimicifuga dahurica against Soluble Epoxide Hydrolase” (J Nat Prod, 2017).

SMILES strings stand for the structures. Active and inactive are the calls of the source. No cut-off for these calls is given here.

Test [1] deals with T1, Bifunctional epoxide hydrolase 2 (Homo sapiens) (UniProt P34913).
T1 sequence (whole entry): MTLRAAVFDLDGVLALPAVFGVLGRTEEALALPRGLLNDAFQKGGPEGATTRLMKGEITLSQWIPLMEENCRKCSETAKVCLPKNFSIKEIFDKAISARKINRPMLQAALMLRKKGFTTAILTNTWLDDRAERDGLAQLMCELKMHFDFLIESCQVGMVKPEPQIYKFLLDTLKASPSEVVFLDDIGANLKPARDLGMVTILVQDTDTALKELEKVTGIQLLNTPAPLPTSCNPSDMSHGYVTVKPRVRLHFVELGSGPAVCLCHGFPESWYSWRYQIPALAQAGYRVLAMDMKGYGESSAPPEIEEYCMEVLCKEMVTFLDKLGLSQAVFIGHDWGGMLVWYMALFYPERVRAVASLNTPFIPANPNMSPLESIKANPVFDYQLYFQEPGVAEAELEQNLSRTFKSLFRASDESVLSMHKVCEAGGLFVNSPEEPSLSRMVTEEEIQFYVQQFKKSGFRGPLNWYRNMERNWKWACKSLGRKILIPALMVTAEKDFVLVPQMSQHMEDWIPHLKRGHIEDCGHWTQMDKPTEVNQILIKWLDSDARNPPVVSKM
Put plainly: Competitive inhibition of soluble epoxide hydrolase (unknown origin) using PHOME as substrate measured for 1 hr by Lineweaver-Burk plot analysis.

Test [2] deals with T1, Bifunctional epoxide hydrolase 2 (Homo sapiens). Put plainly: Inhibition of soluble epoxide hydrolase (unknown origin) using PHOME as substrate at 100 uM measured for 1 hr by fluorescence assay relative to control. The gist of the method:
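sEH (31.6 ng/mL) mixed with compound in MeOH in 25 mM Bis-Tris-HCl, pH 7.0, with 0.1 mg/mL BSA; 40 μM PHOME substrate (stock added) started the reaction at 37 °C. Fluorescence read at ex 330/em 465 nm for 1 h. Activity (%) taken from the signal change between 0 and 40 min, relative to the uninhibited control. Positive control AUDA.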

Test [3] addresses T2, Bifunctional epoxide hydrolase 2 (Homo sapiens, UniProt P34913).
T2 sequence (P34913 whole entry): T1 sequence (whole entry)
Nature of the test: Inhibition of soluble epoxide hydrolase (unknown origin) using PHOME as substrate measured for 1 hr by fluorescence assay.

The target in test [4] is T1, Bifunctional epoxide hydrolase 2 (Homo sapiens). Put plainly: Non-competitive inhibition of soluble epoxide hydrolase (unknown origin) using PHOME as substrate measured for 1 hr by Lineweaver-Burk plot analysis.
Test [5] has the same target. Nature of the test: Mixed inhibition of soluble epoxide hydrolase (unknown origin) using PHOME as substrate measured for 1 hr by Lineweaver-Burk plot analysis.

`C[C@@H]1C[C@H]([C@@H](O)C(C)(C)O)O[C@]2(O)[C@H]1[C@@]1(C)CC[C@@]34C[C@@]35CC[C@H](O[C@@H]3OC[C@@H](O)[C@H](O)[C@H]3O)C(C)(C)[C@@H]5CC=C4[C@]1(C)[C@H]2O`: in test [1], the inhibition mode entry was “Active”. Besides, in test [2], the inhibition – broadly, how much of the control response was suppressed – came out at 84.8%. Moreover, the half-maximal inhibitory concentration (IC50) (as a rule, the concentration at which inhibition is half-maximal) in test [3] was 10.7 µM.

Consider `C[C@H]1[C@H]2[C@@H](O[C@@]3(O)[C@@H]1OC(C)(C)[C@H]3O)[C@H](O)[C@@]1(C)[C@@H]3CC[C@H]4C(C)(C)[C@@H](O[C@@H]5OC[C@@H](O)[C@H](O)[C@H]5O)CC[C@@]45C[C@@]35CC[C@]21C`, for which the inhibition mode entry in test [1] was “Active”. Also, the inhibition in test [2] came out at 70.2%. Further, 4.4 µM corresponded to half-maximal inhibition in test [3] (IC50).

`CC(=O)OC(C)(C)[C@H]1O[C@@]23O[C@@H]1C[C@@H](C)[C@@H]2[C@@]1(C)CC[C@@]24C[C@@]25CC[C@H](O[C@@H]2OC[C@@H](O)[C@H](O)[C@H]2O)C(C)(C)[C@@H]5CC=C4[C@]1(C)[C@H]3O`: in test [1], the inhibition mode result was “Active”. Moreover, in test [2], the inhibition turned out to be 76.7%. Further, in test [3], it took 24 µM to reach half-maximal inhibition (IC50).

In turn, `C[C@@H]1CC(=O)[C@H](O)[C@]2(O)[C@H]1[C@@]1(C)CC[C@@]34C[C@@]35CC[C@H](O[C@@H]3OC[C@@H](O)[C@H](O)[C@H]3O)C(C)(C)[C@@H]5CC=C4[C@]1(C)[C@H]2O` gave an inhibition in test [2] of 69.6%. For the same molecule, the inhibition entry in test [4] was “Active”. In test [3], the IC50 was determined as 8.6 µM.

Molecule `CC(=O)O[C@H]1[C@H](O[C@H]2CC[C@]34C[C@]35CC[C@]3(C)[C@H]6[C@H](C)C[C@H]7O[C@@]6(O[C@H]7C(C)(C)O)[C@H](O)[C@@]3(C)C5=CC[C@H]4C2(C)C)OC[C@@H](O)[C@@H]1O` had an inhibition in test [2] of 64.9%. Besides, the IC50 in test [3] is 60.9 µM.

Turning to `CC(=O)O[C@H]([C@H]1C[C@@H](C)[C@H]2[C@@](O)(O1)[C@H](O)[C@@]1(C)[C@@H]3CC[C@H]4C(C)(C)[C@@H](O[C@@H]5OC[C@@H](O)[C@H](O)[C@H]5O)CC[C@@]45C[C@@]35CC[C@]21C)C(C)(C)O`, the inhibition mode result in test [1] was “Active”. This molecule also had an inhibition in test [2] of 66.1%. Also, in test [3], half-maximal inhibition (IC50) was put at 0.4 µM.

Molecule `CC(=O)O[C@H](C[C@@H](C)[C@H]1C(=O)[C@H](O)[C@@]2(C)C3=CC[C@H]4C(C)(C)[C@@H](O[C@@H]5OC[C@@H](O)[C@H](O)[C@H]5O)CC[C@@]45C[C@@]35CC[C@]12C)[C@@H](O)C(C)(C)O` yielded an inhibition in test [2] of 72.4%. For the same molecule, the inhibition entry in test [4] was “Active”. This molecule also came in with an IC50 in test [3] of 5.2 µM.

As for `COC(C)(C)[C@H]1O[C@@]23O[C@@H]1C[C@@H](C)[C@@H]2[C@@]1(C)CC[C@@]24C[C@@]25CC[C@H](O[C@@H]2OC[C@@H](O)[C@H](O)[C@H]2O)C(C)(C)[C@@H]5CC=C4[C@]1(C)[C@H]3O`, the inhibition mode entry in test [1] is “Active”. Also, the inhibition in test [2] is 75.6%. This molecule displayed an IC50 in test [3] of 0.4 µM.

`C[C@@H]1C[C@]23OCC(C)(O)[C@H]2O[C@@]2(O3)[C@H]1[C@@]1(C)CC[C@@]34C[C@@]35CC[C@H](O[C@@H]3OC[C@@H](O)[C@H](O)[C@H]3O)C(C)(C)[C@@H]5CC=C4[C@]1(C)[C@H]2O` (some centres undefined): the inhibition result in test [5] was “Active”. Moreover, the inhibition in test [2] worked out at 63.2%. This molecule also displayed an IC50 in test [3] of 14.6 µM.

For the molecule `C[C@@H]1C[C@H]2O[C@]3(O[C@H]2C(C)(C)O)[C@H]1[C@@]1(C)[C@H](O)C[C@@]24C[C@@]25CC[C@H](O[C@@H]2OC[C@@H](O)[C@H](O)[C@H]2O)C(C)(C)[C@@H]5CC=C4[C@]1(C)[C@H]3O`, the inhibition in test [2] is 61.9%. Also, the inhibition entry in test [4] is “Active”. The same molecule registered an IC50 in test [3] of 18.5 µM.
